First the molecules themselves.
B1: tRNA (parent)
chain: GUUCCGUUGGCGUAAUGGUAACGCGUCUCCCUCCUAAGGAGAAGACUGCGGGUUCGAGUCCCGUACGGAACG

Fewer inactive variants are shown than the library holds.

In this data set the parent is B1. Nature of the data set: yeast fitness relative to wild type (ratio to wild type); higher = fitter; tRNA-Arg(CCU), competitive growth, 37 C, YPD. The method, boiled down: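 Changes in genotype frequencies gave Darwinian fitness relative to wild type. Frequencies were read by 100-nucleotide paired-end sequencing of gene amplicons before and after pooled Saccharomyces cerevisiae strains, carrying tRNA-Arg(CCU) gene variants at the native locus, were competed in YPD at 37°C for 24 hours in six replicates. A genotype was kept only with ≥ 100 starting reads, and estimates < 0.5 were set to 0.5.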
As for C29U A37G, the yeast fitness turned out to be 0.729. As for C29U A37U, the yeast fitness came out at 0.734. Regarding C29G G68A, the yeast fitness is 0.595. C29G G56A A69U: the yeast fitness was at most 0.5.

In the case of C29U C31U U54G, the yeast fitness was determined as 0.522. In the case of C29G G56C C61A it was 0.512. In the case of C29G C30G it was 0.814; in that of C29G U32G G38A U53C A57U C62U, at most 0.5. As for C29U G41C C62U, the yeast fitness came to 0.552. Regarding C29U C49U C61A, the yeast fitness was at most 0.5. Under C29U C49U C61U stands 0.532; under C29U A36U C66U G67A, 0.527; under C29G G44C C49G C61G, at most 0.5. In the case of C29G A37G G67C it was 0.672; in that of C29U C34U A57C G63A A70G, at most 0.5; in that of C29G U54A, at most 0.5.

In the case of C29G U54G, the yeast fitness stood at 0.563.

As for C29G C33G U35G G44A, the yeast fitness came out at 0.628. In the case of C29G A36G A43U C66A it was at most 0.5; in that of C29G C31U A37U, at most 0.5; in that of C29U A40C C66U, 0.642. Under C29G A36U C49U stands 0.538. In the case of C29U C31U A70G it was 0.726; in that of C29G C61U, 0.685.

As for C29G C61G, the yeast fitness was found to be 0.54. Under C29G C46U A70U stands 0.618.

As to C29U C31U G67U, the yeast fitness came to 0.593. With C29U C55G, the yeast fitness was determined as 0.614. Under C29G C62A stands 0.506; under C29G C62U, 0.721. Consider C29U A42U U64C C66U A69U, for which the yeast fitness was at most 0.5.

C29G G56A C61A: the yeast fitness came to 0.547. In the case of C29G G56A C61U it was at most 0.5; in that of C29U C33U C61G, at most 0.5. On to C29G C30G U32C A36U, for which the yeast fitness worked out at 0.524. Consider C29G G51C, for which the yeast fitness was 0.55. On to C29G A36U A43G, for which the yeast fitness was at most 0.5. As for C29G A40C A42C G58A, the yeast fitness is at most 0.5. In the case of C29G A42U, the yeast fitness is 0.712.

With C29G A42C, the yeast fitness came to 0.685. With C29G A42G, the yeast fitness was determined as 0.694. As for C29U A45U C61U, the yeast fitness was determined as 0.644. Under C29U G41A stands 0.731. Under C29G C46G stands 0.687; under C29U C30U C31G C34G A37C A45G, at most 0.5. Turning to C29U C55U C66U, the yeast fitness was 0.58.

For the variant C29U G44A A57G, the yeast fitness stood at 0.623. In the case of C29U C31G C34A it was at most 0.5; in that of C29G G44A A57U, 0.553; in that of C29G C33G G58C C62G, at most 0.5. Turning to C29G U32C A36U C61G, the yeast fitness was at most 0.5. Under C29U C34G A43U C62U stands at most 0.5; under C29G C49A C55A C61U, at most 0.5; under C29U C31U U59C C66U A70C, 0.55. In the case of C29G A42G U64G it was at most 0.5; in that of C29G G39C A70U, 0.633; in that of C29U C30U U59A, at most 0.5.

As to C29U G38C A43U U53G G63C, the yeast fitness was at most 0.5. In the case of C29G U47G it was 0.707. Turning to C29G U47A, the yeast fitness was 0.561. Under C29G G48C stands 0.563.

Regarding C29G G48A, the yeast fitness turned out to be 0.586. In the case of C29G U53C C61G G67A A69C it was at most 0.5; in that of C29G A43G U47A, at most 0.5. Under C29G G56A stands 0.632; under C29G G39A G41A, at most 0.5; under C29G G67C, 0.667.

As to C29U A36C A45U U54C, the yeast fitness is at most 0.5. In the case of C29U A37C C49U C55G G68C it was at most 0.5; in that of C29U C34G G38C U54A A57C, at most 0.5; in that of C29G U47A U59A A69G, at most 0.5. For the variant C29U C34G C55U C61G, the yeast fitness was 0.508. On to C29G A42C G56A, for which the yeast fitness came to 0.601. Under C29G C31G A37C C66A stands 0.575; under C29G G56A G68C, at most 0.5; under C29G A36U C46G, 0.755.

As for C29U C62U, the yeast fitness stood at 0.763. With C29U C62G, the yeast fitness is 0.656.

Consider C29G U35G C60G C62G, for which the yeast fitness is at most 0.5. In the case of C29U A57U C62A it was at most 0.5.

C29U G44A: the yeast fitness stood at 0.818. Under C29U G48A stands 0.986; under C29U G48C, 0.859; under C29G G58C A69U, 0.607. Under C29G A40U C55A G67C stands at most 0.5; under C29G A43U C46G C62A, at most 0.5. Under C29G A43C G51C A57C stands at most 0.5; under C29G C33U G44C G48C C55A, at most 0.5; under C29G C30U C46U G48A, at most 0.5. On to C29U A42C A45C G50A, for which the yeast fitness is at most 0.5. Under C29U A40G U47A stands 0.582; under C29U C66G, 0.732. Regarding C29G U59C, the yeast fitness worked out at 0.606. In the case of C29G A57U it was 0.72; in that of C29G A43U C66U, at most 0.5. Under C29G G48A A69U stands 0.542; under C29G C55U, at most 0.5. As to C29G U35G C60G, the yeast fitness was at most 0.5. For C29U C30A A45C, the yeast fitness was 0.563.

For C29G A37C G58A, the yeast fitness is at most 0.5. In the case of C29G U35A A36C A65G C66G it was at most 0.5; in that of C29U A37U C46U, 0.602; in that of C29G C34A C60A, at most 0.5. Under C29U G38C A69U stands 0.581.

Turning to C29U A36C A43C C60A, the yeast fitness is at most 0.5.

For C29G A40G G63A, the yeast fitness is at most 0.5.

Regarding C29G C33U U35C G38A, the yeast fitness was at most 0.5. Under C29U C49G stands 0.739; under C29U A40C G56C C61G C62G G68C, at most 0.5.

Consider C29U A37U G67A, for which the yeast fitness came to 0.643. For the variant C29G G58C A65C, the yeast fitness is at most 0.5. For C29G U35G G41C C62U U64A, the yeast fitness came out at 0.602.

Regarding C29G A43C G67C, the yeast fitness was 0.654. Under C29U C60A stands 0.627; under C29U C60G, 0.515. Under C29U C60U stands 0.758; under C29G C46G G48C C62U, at most 0.5; under C29G C33G A43U, at most 0.5. C29G G48C C49U C61A: the yeast fitness was at most 0.5.

Regarding C29G C34G C46A U53A C61U, the yeast fitness came to 0.544. In the case of C29G C60G C61U it was 0.52; in that of C29G A36U, 0.569.

Regarding C29G C34U G38C C55A, the yeast fitness is at most 0.5.

Take C29G A40U C61U C66U: the yeast fitness is at most 0.5. Consider C29U A42G, for which the yeast fitness stood at 0.975.

As to C29U A42C, the yeast fitness turned out to be 0.676. In the case of C29U A42U it was 0.769; in that of C29G U32G G38A U53C, 0.566. Regarding C29G C30G C49A, the yeast fitness is 0.839.

As to C29G C55A U64C, the yeast fitness is at most 0.5. As to C29G U35C A57G, the yeast fitness is at most 0.5.

As for C29G C33G A42C G48A, the yeast fitness was found to be 0.777. In the case of C29U A40U G56C A69C it was 0.519; in that of C29U A43U C46A G50A C61G G68A, at most 0.5. In the case of C29G A37G, the yeast fitness worked out at 0.599. Under C29U A36G A40U G56C A69C stands at most 0.5. In the case of C29U A36C G48A G50C it was at most 0.5. In the case of C29G A36U A45U C55A it was at most 0.5; in that of C29U G48A G56C, 0.536; in that of C29G A70G, 0.548. Take C29G A70C: the yeast fitness is 0.76. Under C29G A70U stands 0.682. Under C29G C49A C60A stands 0.572; under C29G U32C C34U G56A, 0.667; under C29U A40C, 0.815.

Regarding C29U A40U, the yeast fitness amounted to 0.836. In the case of C29U A40U A65U it was 0.584. C29U C46G U54C G56C: the yeast fitness is at most 0.5.

On to C29G C33U A45U G56A U59C A65C A70G, for which the yeast fitness was at most 0.5. In the case of C29G A40U A43G C46G U64A it was at most 0.5; in that of C29U C31A U53G, at most 0.5. As to C29G C30U C31G C49U G50C, the yeast fitness is at most 0.5. As to C29G A65U, the yeast fitness was 0.579. In the case of C29U C31G C34G A37C C46A G50A A57U C66U it was at most 0.5; in that of C29U C31G C33A, 0.648. In the case of C29G G48A A70U it was at most 0.5; in that of C29G C55A U64A A65C, at most 0.5.

For the variant C29G U35G C61U, the yeast fitness came to 0.552. As to C29U C33A G63A A65C C66A, the yeast fitness is at most 0.5.

Take C29U G38C G63A: the yeast fitness is at most 0.5. On to C29G C33G C49U, for which the yeast fitness was determined as 0.536. Under C29U C49A G68C stands 0.584. For the variant C29U C30A, the yeast fitness amounted to 0.744. Turning to C29U C30U, the yeast fitness is 0.763. In the case of C29U C30G, the yeast fitness was 0.716. Turning to C29U C31A A69U, the yeast fitness is 0.627.

In the case of C29G A37G A45U G68C, the yeast fitness was at most 0.5.
